Bioassay records (PubChem)
CYP2C19 inhib – human CYP2C19 inhibition; CYP2C19 Supersomes, luciferin-H EGE luminescence, 30 min; AID 778; inhibition, % at 5 µM; P33261; hit rate 21% among 96,000;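 active = CYP2C19 inhibition above a set limit at 5 µM in the primary screen, cut at about 50% in these data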
Target sequence (P33261 whole entry, looked up): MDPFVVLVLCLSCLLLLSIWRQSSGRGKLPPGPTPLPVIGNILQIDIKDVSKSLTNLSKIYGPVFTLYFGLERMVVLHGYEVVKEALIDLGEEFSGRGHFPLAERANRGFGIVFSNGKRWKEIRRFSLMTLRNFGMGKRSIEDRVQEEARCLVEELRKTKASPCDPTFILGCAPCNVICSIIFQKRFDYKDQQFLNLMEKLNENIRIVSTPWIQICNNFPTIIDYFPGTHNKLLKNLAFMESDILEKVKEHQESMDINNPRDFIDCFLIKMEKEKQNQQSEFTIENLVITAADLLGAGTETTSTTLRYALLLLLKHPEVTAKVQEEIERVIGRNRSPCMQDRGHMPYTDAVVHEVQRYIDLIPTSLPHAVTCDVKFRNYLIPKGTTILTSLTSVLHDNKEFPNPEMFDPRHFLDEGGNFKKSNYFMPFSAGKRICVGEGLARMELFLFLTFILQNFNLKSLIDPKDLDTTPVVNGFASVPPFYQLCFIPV
CYP2C9 inh – human CYP2C9 inhibition. CYP2C9 Supersomes, luciferin-H conversion, luminescence. inhibition, % at 5 µM. hit rate 20% among 96,000;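 active = blocking of liver enzyme CYP2C9 beyond about 50% at 5 µM, limit read from the data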
CYP2C9 activ – increases human cytochrome P450 2C9 activity. P11712. hit rate 1.4% among 96,000. activation factor at 5 µM. AID 1024. recombinant CYP2C9, luciferin-H conversion, luminescence; stronger effect = higher value; factor 1 = untreated enzyme, 0 = blocked;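 active = activation factor of 2 or more for CYP2C9 at a 5 µM dose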
Ecoli tolC – E. coli tolC mutant growth inhibition; AID 573; growth inhibition, % at 10 µM (by protocol); E. coli BW25113 tolC mutant growth, OD615; hit rate 2.2% among 65,000;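 active = growth inhibition at or above a cutoff equal to the mean over every tested compound plus 3 SD, cut at about 60% in these data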;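 also: growth measured after 20 h incubation at 37 °C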
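Signal: optical density read at 615 nm; Assay system: E. coli ΔtolC::kan strain BW25113; Times: 20 h incubation with compound, 37 °C; Dosing: 10 µM final, single dose.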
Ecoli WT expand – blocks growth of wild type E. coli BW25113 | OD600 absorbance | growth inhibition, % at 100 µM | hit rate 0.15% among 98,000 | AID 710;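 active = growth inhibition above about 50% at one test dose, limit read from the data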;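 also: growth measured after 20 h incubation at 37 °C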
CYP2C19 activ – increases human CYP2C19 enzyme activity | P33261 | recombinant CYP2C19, luciferin-H EGE luminescence; stronger effect = higher value; 0 = fully inhibited enzyme, 1 = untreated enzyme | activation factor at 5 µM | 96,000 tested, under 10 active;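 active = activation factor of at least 2 at 5 µM in the primary screen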
Numbers stand for hits; . = inactive; / = no result shown. Most compounds without a hit are left out; they make up all but 29% or so of the library.

SMILES	CYP2C19 inhib	CYP2C9 inh	CYP2C9 activ	Ecoli tolC	Ecoli WT expand	CYP2C19 activ
CC1(C)C(c2ccccc2)=[N+]([O-])CN1O	.	.	.	.	.	.
Cc1ccc(C)c(NC(=O)CCC(=O)NNC(=O)c2cccc([N+](=O)[O-])c2)c1	.	.	.	/	.	.
O=C(N/N=C/c1c(Nc2cccc(C(F)(F)F)c2)nc2ccccn2c1=O)c1ccccc1	.	.	.	/	.	.
Cc1ccc(S(=O)(=O)N2CCN(CC(=O)NC3CCCc4ccccc43)CC2)cc1C (stereo unspecified)	69.9	.	.	/	.	.
COC(=O)c1[nH]c2cc(OC)c(OC)cc2c1NC(=O)Oc1ccccc1	.	.	.	/	.	.
CC(O)c1nc2ccccc2n1C/C=C/c1ccccc1 (stereo unspecified)	97.6	54.9	.	.	.	.
O=C(CC1COc2ccccc2O1)NCc1ccccc1 (stereo unspecified)	/	/	/	.	.	/
c1ccc(Cc2nn3c(-c4ccncc4)nnc3s2)cc1	99.0	83.7	.	.	.	.
COCCNC(=O)C(OC(=O)c1cccs1)c1ccccc1 (stereo unspecified)	.	.	.	.	.	.
Cn1c(CN2CCOCC2)nnc1SCC(=O)NC1CCCCC1	/	/	/	.	.	/
Cc1cc(C)c2c(=O)[nH]c(=O)n(Cc3ccccc3)c2n1	.	.	.	.	.	.
COc1ccc(-n2c(Cc3cccn3C)nnc2SCC(=O)Nc2ccc(C(C)=O)cc2)cc1	.	.	.	.	.	.
CCCCC(c1nnnn1CC1CCCO1)N1CCN(c2cccc(C)c2C)CC1 (stereo unspecified)	.	.	.	.	.	.
Cc1ccc(C(=O)C2=C(O)C(=O)N(CCCn3ccnc3)C2c2ccc(OC(C)C)cc2)o1 (stereo unspecified)	.	57	.	.	.	.
CN(c1ccccc1C(=O)O)S(=O)(=O)c1ccc2c3c(cccc13)C(=O)N2	/	/	/	.	.	/
CCN(C#N)c1nc(NC(C)C)nc(NC(C)C)n1	.	72.8	.	.	.	.
O=C1C(=O)N(Cc2cccnc2)C(c2ccccn2)/C1=C(/O)c1ccccc1 (stereo unspecified)	.	76	.	.	.	.
COc1cc2c(cc1OC)CN(C(=O)COc1ccc(C)c(C)c1)CC2	72	62	.	.	.	.
COC(=O)c1ccc(COC(=O)CCc2nc(-c3ccccc3)c(-c3ccccc3)o2)cc1	67	86	.	/	.	.
COc1ccc(-c2nnc(SCc3cccc(C)c3)n2N)cc1	52	.	.	/	.	.
CCCN1C(=O)c2ccccc2NC1c1ccc(OC)cc1OC (stereo unspecified)	63	53	.	.	.	.
C=CCOC(=O)C1=C(C)N(C)C(=O)NC1c1cc2c(cc1Br)OCO2 (stereo unspecified)	96	71	.	.	.	.
CCOC(=O)C1=C(c2ccccc2)N=C2SCC(=O)N2C1c1ccc(OCC)c(OCC)c1 (stereo unspecified)	.	.	.	/	.	.
CCOC(=O)c1sc(=S)n(Cc2ccccc2)c1N	.	79	.	.	.	.
CCN(C(=O)CSc1nc(-c2ccccc2)c(-c2ccccc2)[nH]1)C1CCS(=O)(=O)C1 (stereo unspecified)	.	.	.	/	.	.
SMILES	CYP2C19 inhib	CYP2C9 inh	CYP2C9 activ	Ecoli tolC	Ecoli WT expand	CYP2C19 activ
O=C(CC1C(=O)N(c2ccc(Cl)cc2)C(=S)N1CCc1ccncc1)Nc1ccc(F)cc1 (stereo unspecified)	85	95	.	/	.	.
CC(=O)/C=N/Nc1ccccc1	.	60.1	.	/	.	.
CCOc1ccc(CCNC(=O)C2CCC(=O)N2CCc2ccccc2)cc1OCC (stereo unspecified)	.	68	.	/	.	.
CS(=O)(=O)NCc1nnc(SCC(=O)NC2CCCCC2)n1-c1ccc(F)cc1	.	.	.	.	.	.
Cc1c(C(=O)/C=C/c2cccs2)oc2ccc(F)cc12	.	.	.	/	.	.
Cc1cc(C(=O)CSc2nnc(-c3ccc(F)cc3)o2)c(C)n1CC1CCCO1 (stereo unspecified)	.	.	.	/	.	.
CC(C)Cc1nc(NCCN2CCOCC2)c(C#N)c2c1COC(C)(C)C2	88	79	.	.	.	.
O=C(C1CCCN(S(=O)(=O)c2cccc3nonc23)C1)N1CCC(Cc2ccccc2)CC1 (stereo unspecified)	50.9	.	.	.	.	.
Cc1cc(C)nc(NC(=NCCc2c[nH]c3ccccc23)NC(=O)c2ccco2)n1	96.4	99.1	.	.	.	.
C#CCSc1nnc(-c2c[nH]c3ccccc23)n1C	.	.	.	.	.	.
CC(=NCCCn1ccnc1)c1c(O)n(Cc2ccccc2)c(=O)[nH]c1=O	.	78	.	/	.	.
Cc1ccc(C(C)C)cc1C(=O)CC1(O)C(=O)N(C)c2ccccc21 (stereo unspecified)	66.4	59.2	.	.	.	.
